Experimental data of several laboratories.
CA1: Carbonic anhydrase 1 (CA1, Homo sapiens, UniProt P00915)
ADRA2A: Alpha-2A adrenergic receptor (ADRA2A, Homo sapiens, UniProt P08913)
CA2: Carbonic anhydrase 2 (CA2, Homo sapiens, UniProt P00918)

Compound	target	test	Ki
O=C(NCc1cn(-c2ccc(Cl)cc2)nn1)c1ccc(=O)oc1	CA1	enzyme activity, inhibitor, stopped-flow	> 100000 nM
Cc1cc(Oc2ncccc2CN2CCN(c3cccc(Cl)c3)CC2)ccc1-c1c(C)c(=O)[nH]c(=O)n1C	ADRA2A	ligand displacement, radioligand	161 nM
CN(C/C=C/C#CC(C)(C)C)Cc1cccc2ccccc12	CA2	enzyme activity, inhibitor, absorbance	20300 nM
O=C(Oc1ccc(-c2ccccc2)cc1)c1ccc(=O)oc1	CA1	enzyme activity, inhibitor, stopped-flow	> 100000 nM
Cc1cc(Oc2ncccc2CN2CCN(c3c(C)cccc3C)CC2)ccc1-c1c(C)c(=O)[nH]c(=O)n1C	ADRA2A	ligand displacement, radioligand	731 nM
CC1=C(/C=C/C(C)=C/C=C/C(C)=C\C(=O)O)C(C)(C)CCC1	CA1	enzyme activity, inhibitor	5750 nM
Cc1cc(Oc2ncccc2CN2CCN(c3ccccc3C)CC2)ccc1-c1c(C)c(=O)[nH]c(=O)n1C	ADRA2A	ligand displacement, radioligand	59.4 nM
OC1CCN(c2ccc(/C=N/NC(=S)Nc3cccc(Cl)c3Cl)cc2)CC1	CA2	enzyme activity, inhibitor	271 nM
NS(=O)(=O)c1nnc(NC(=O)CN2CCC(F)CC2)s1	CA1	enzyme activity, inhibitor, stopped-flow	68.2 nM
Cc1cc(Oc2ncccc2CN2CCN(c3cccc(C)c3C)CC2)ccc1-c1c(C)c(=O)[nH]c(=O)n1C	ADRA2A	ligand displacement, radioligand	41.9 nM
NS(=O)(=O)c1nnc(NC(=O)C2CCC3(CCCC3)CC2)s1	CA2	enzyme activity, inhibitor, stopped-flow	59.4 nM
O=c1[nH]c(=O)n([C@H]2C[C@H](O)[C@@H](CO)O2)cc1/C=C/Br	CA1	enzyme activity, inhibitor	8390 nM
C#CCOC(=O)c1ccc(=O)oc1	CA1	enzyme activity, inhibitor, stopped-flow	> 100000 nM
CC(C)(C(=O)O)c1ccc(C(O)CCCN2CCC(C(O)(c3ccccc3)c3ccccc3)CC2)cc1 (stereo not drawn)	CA1	enzyme activity, inhibitor	13100 nM
O=C(Oc1ccc(Br)cc1)c1ccc(=O)oc1	CA1	enzyme activity, inhibitor, stopped-flow	> 100000 nM
CC(C(=O)Nc1nnc(S(N)(=O)=O)s1)C1CCCCC1 (stereo not drawn)	CA2	enzyme activity, inhibitor, stopped-flow	18.3 nM
Cc1cc(Oc2ncccc2CN2CCN(c3ccccc3O)CC2)ccc1-c1c(C)c(=O)[nH]c(=O)n1C	ADRA2A	ligand displacement, radioligand	57 nM
Cc1ccc(OC(=O)c2ccc(=O)oc2)cc1	CA1	enzyme activity, inhibitor, stopped-flow	> 100000 nM
Nc1nc2c(ncn2COCCO)c(=O)[nH]1	CA2	enzyme activity, inhibitor, absorbance	8680 nM
COc1ccc(N2CCN(Cc3cccnc3Oc3ccc(-c4c(C)c(=O)[nH]c(=O)n4C)c(C)c3)CC2)cc1	ADRA2A	ligand displacement, radioligand	1320 nM
COc1ccc(-n2cc(COC(=O)c3ccc(=O)oc3)nn2)cc1	CA1	enzyme activity, inhibitor, stopped-flow	> 100000 nM
CC1(C)CCN(CC(=O)Nc2nnc(S(N)(=O)=O)s2)CC1	CA2	enzyme activity, inhibitor, stopped-flow	31.1 nM
Cc1cc(Oc2ncccc2CN2CCN(c3ccccc3[N+](=O)[O-])CC2)ccc1-c1c(C)c(=O)[nH]c(=O)n1C	ADRA2A	ligand displacement, radioligand	146 nM
COc1cc(C)c(/C=C/C(C)=C/C=C/C(C)=C/C(=O)O)c(C)c1C	CA2	enzyme activity, inhibitor, absorbance	7940 nM
Cc1cc(Oc2ncccc2CN2CCN(c3ccc(Br)cc3)CC2)ccc1-c1c(C)c(=O)[nH]c(=O)n1C	ADRA2A	ligand displacement, radioligand	841 nM
NS(=O)(=O)c1nnc(NC(=O)C2CCC3(CCCCC3)C2)s1 (stereo not drawn)	CA1	enzyme activity, inhibitor, stopped-flow	220 nM
CCOCCn1c(C2CCN(CCc3ccc(C(C)(C)C(=O)O)cc3)CC2)nc2ccccc21	CA1	enzyme activity, inhibitor	9530 nM
